Experiments:
[1] = test system: PC-3; experiment: Antiproliferative activity against human PC3 cells after 72 hrs by MTT assay; format: functional, cell-based; details: PC-3, 72 h
[2] = test system: LNCaP; experiment: Antiproliferative activity against human LNCAP cells after 72 hrs by MTT assay; format: functional, cell-based
[3] = test system: MCF7; experiment: Antiproliferative activity against human MCF7 cells after 72 hrs by MTT assay; format: functional, cell-based; details: MCF7, 72 h
[4] = test system: MDA-MB-231; experiment: Antiproliferative activity against human MDA-MB-231 cells after 72 hrs by MTT assay; format: functional, cell-based; details: MDA-MB-231, 72 h
[5] = Antiproliferative activity against human MCF10A cells after 72 hrs by MTT assay; format: cell-based; details: MCF-10A
Outline: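 Spontaneously immortalized, non-malignant human mammary epithelial MCF-10A cells were exposed to compounds for 72 h. Viability was read by MTT assay, and IC50 was taken from that read-out.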

[6] = test system: MCF-10A; experiment: Ratio of IC50 for human MCF10A cells to IC50 for human PC3 cells
Outline: (§1)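 Selectivity ratio is the IC50 on non-malignant MCF-10A cells divided by the IC50 on the cancer cell line.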

[7] = test system: LNCaP; experiment: Ratio of IC50 for human MCF10A cells to IC50 for human LNCAP cells; outline: as §1
[8] = test system: MCF7; experiment: Ratio of IC50 for human MCF10A cells to IC50 for human MCF7 cells; outline: as §1
[9] = test system: MDA-MB-231; experiment: Ratio of IC50 for human MCF10A cells to IC50 for human MDA-MB-231 cells; outline: as §1

Compound | IC50 [1] [µM] | IC50 [2] [µM] | IC50 [3] [µM] | IC50 [4] [µM] | IC50 [5] [µM] | Ratio IC50 [6] | Ratio IC50 [7] | Ratio IC50 [8] | Ratio IC50 [9]
O=C(/C=C/c1ccc(O)cc1)CC(=O)/C=C/c1ccc(O)cc1 [BISDEMETHOXYCURCUMIN] | 27.3 | 19.7 | 24.3 | 21.9 | – | – | – | – | –
COc1cc(/C=C/C(O)=C/C(=O)/C=C/c2ccc(OS(N)(=O)=O)c(OC)c2)ccc1O | 19.3 | 20 | 15.1 | 14.3 | – | – | – | – | –
COc1cc(/C=C/C(=O)CC(=O)/C=C/c2ccc(O)c(OC)c2)ccc1O [CURCUMIN] | 19.8 | 19.6 | 21.5 | 25.6 | 30.1 | – | – | – | –
COc1ccc(/C=C/C(=O)/C=C(O)/C=C/c2ccc(OC)c(O)c2)cc1O | > 40 | > 40 | > 40 | > 40 | – | – | – | – | –
COc1cc(/C=C/C(=O)/C=C(O)/C=C/c2cc(OC)c(OS(N)(=O)=O)c(OC)c2)cc(OC)c1OS(N)(=O)=O | 13.1 | 10.4 | 4.7 | 5.5 | – | – | – | – | –
COc1cccc(/C=C/C(=O)/C=C(O)/C=C/c2cccc(OC)c2)c1 | 40 | 34.7 | 25.9 | 31.9 | – | – | – | – | –
COc1cc(/C=C/C(O)=C/C(=O)/C=C/c2ccc(OC)c(OC)c2)ccc1O [METHYLCURCUMIN] | 20.9 | 6.8 | 15.4 | 7.2 | – | – | – | – | –
COc1cc(/C=C/c2cc(/C=C/c3ccc(O)c(OC)c3)n(C)n2)ccc1O | 16.2 | 12.1 | 15.8 | 20.4 | – | – | – | – | –
COc1ccc(/C=C/C(=O)/C=C(O)/C=C/c2ccc(OC)c(OS(N)(=O)=O)c2)cc1OS(N)(=O)=O | 7.4 | 7.7 | 5.5 | 6.5 | – | – | – | – | –
O=C(/C=C/c1ccc(O)cc1)/C=C/c1ccc(O)cc1 | 9.5 | 5.8 | 6.9 | 3.9 | – | – | – | – | –
CC(=O)Oc1ccc(/C=C/C(=O)/C=C(O)/C=C/c2ccc(OC(C)=O)c(OC(C)=O)c2)cc1OC(C)=O | 12.9 | 20.2 | 17.8 | 12.3 | – | – | – | – | –
COc1cc(/C=C/C(=O)/C=C(O)/C=C/c2ccc(OS(N)(=O)=O)c(OC)c2)ccc1OS(N)(=O)=O | 7.5 | 5.9 | 5.5 | 3.1 | – | – | – | – | –

Now those with a lower IC50 [1], led by results:

IC50 [1] [µM] | IC50 [2] [µM] | IC50 [3] [µM] | IC50 [4] [µM] | Compound | IC50 [5] [µM] | Ratio IC50 [6] | Ratio IC50 [7] | Ratio IC50 [8] | Ratio IC50 [9]
6.1 | 2.4 | 6.6 | 1.7 | COc1cc(/C=C/C(=O)/C=C/c2ccc(OS(N)(=O)=O)c(OC)c2)ccc1OS(N)(=O)=O | – | – | – | – | –
5.9 | 2.6 | 2.9 | 3.1 | COc1ccc(/C=C/C(=O)/C=C/c2ccc(OC)c(O)c2)cc1O | – | – | – | – | –
5.9 | 3.9 | 5.4 | 4.9 | COc1ccc(/C=C/C(=O)/C=C(O)/C=C/c2ccc(OC)c(OC)c2)cc1OC [DIMETHYLCURCUMIN] | 31.5 | – | – | – | –
5.6 | 3.4 | 5.9 | 6.6 | COc1cc(/C=C/c2cc(/C=C/c3ccc(O)c(OC)c3)[nH]n2)ccc1O [CURCUMIN PYRAZOLE] | > 50 | >=5 | >=5 | >=5 | >=5
5.1 | 5.1 | 3.5 | 4.2 | NS(=O)(=O)Oc1ccc(/C=C/C(=O)/C=C/c2ccc(OS(N)(=O)=O)cc2)cc1 | – | – | – | – | –
4.6 | 1.7 | 2.4 | 2.4 | COc1cc(OC)c(OC)cc1/C=C/C(=O)/C=C/c1cc(OC)c(OC)cc1OC | > 50 | >=5 | >=5 | >=5 | >=5
3.9 | 2.7 | 2.4 | 2.8 | COc1cc(/C=C/C(=O)/C=C/c2ccc(O)c(OC)c2)ccc1O | – | – | – | – | –
3.6 | 2.5 | 1.7 | 2.7 | COc1cc(/C=C/C(=O)/C=C/c2cc(OC)c(O)c(OC)c2)cc(OC)c1O | – | – | – | – | –
2.9 | 2.2 | 2.5 | 1.6 | COc1ccc(/C=C/C(=O)/C=C/c2ccc(OC)c(OC)c2)cc1OC | – | – | – | – | –
2.5 | 2.1 | 2.7 | 1.5 | COc1cc(/C=C/C(=O)/C=C/c2cc(OC)cc(OC)c2)cc(OC)c1 | > 50 | >=5 | >=5 | >=5 | >=5
2.4 | 1.9 | 1.5 | 0.6 | COc1cc(/C=C/C(=O)/C=C/c2cc(OC)c(OS(N)(=O)=O)c(OC)c2)cc(OC)c1OS(N)(=O)=O | – | – | – | – | –
2.1 | 0.5 | 0.4 | 0.6 | COc1cc(OC)c(/C=C/C(=O)/C=C/c2c(OC)cc(OC)cc2OC)c(OC)c1 | > 50 | 25 | 25 | 25 | 25

— ChEMBL document CHEMBL1153333, “Structure-activity relationship studies of curcumin analogues” (Bioorg Med Chem Lett, 2009)
